In ChEMBL document CHEMBL1121529, “Synthesis of [82Br]bromperidol and preliminary tissue distribution studies in the rat” (J Med Chem, 1980):

Assays:
Parameters in all cases: dose 0.2 mg/kg, route intravenous
Rattus norvegicus [1] = test: Tested for the tissue distribution of Br activity at 45 min in blood following intravenous injection in rat at the dose of 0.2 mg/kg; assay type: ADME, organism-based; conditions: in vivo, 0.75 h
Summary of the method: (§1)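 Male Sprague-Dawley rats (300-320 g, fed ad libitum) anesthetized with sodium pentobarbital 45 mg/kg, then given an iv bolus into the jugular vein of 19-22 µCi (0.2 mg/kg) [82Br]bromperidol in propylene glycol-ethanol-water (40:20:40), pH 4. Rats serially sacrificed by cardiac puncture. Organs counted 100 s at ~12 000 cpm with decay correction. Values are % dose/g, mean and SD of three.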

Rattus norvegicus [2] = test: Tested for the tissue distribution of Br activity at 120 min in brain following intravenous injection in rat at the dose of 0.2 mg/kg; assay type: ADME, organism-based; conditions: in vivo, 2 h; summary of the method: as §1
Rattus norvegicus [3] = test: Tested for the tissue distribution of Br activity at 60 min in kidney following intravenous injection in rat at the dose of 0.2 mg/kg; assay type: ADME, organism-based; conditions: in vivo, 1 h; summary of the method: as §1
Rattus norvegicus [4] = test: Tested for the tissue distribution of Br activity at 45 min in lung following intravenous injection in rat at the dose of 0.2 mg/kg; assay type: ADME, organism-based; conditions: in vivo, 0.75 h; summary of the method: as §1
Rattus norvegicus [5] = test: Tested for the tissue distribution of Br activity at 120 min in kidney following intravenous injection in rat at the dose of 0.2 mg/kg; assay type: ADME, organism-based; conditions: in vivo, 2 h; summary of the method: as §1
Rattus norvegicus [6] = test: Tested for the tissue distribution of Br activity at 30 min in liver following intravenous injection in rat at the dose of 0.2 mg/kg; assay type: ADME, organism-based; conditions: in vivo, 0.5 h; summary of the method: as §1
Rattus norvegicus [7] = test: Tested for the tissue distribution of Br activity at 120 min in liver following intravenous injection in rat at the dose of 0.2 mg/kg; assay type: ADME, organism-based; conditions: in vivo, 2 h; summary of the method: as §1
Rattus norvegicus [8] = test: Tested for the tissue distribution of Br activity at 30 min in blood following intravenous injection in rat at the dose of 0.2 mg/kg; assay type: ADME, organism-based; conditions: in vivo, 0.5 h; summary of the method: as §1
Rattus norvegicus [9] = test: Tested for the tissue distribution of Br activity at 30 min in kidney following intravenous injection in rat at the dose of 0.2 mg/kg; assay type: ADME, organism-based; conditions: in vivo, 0.5 h; summary of the method: as §1
Rattus norvegicus [10] = test: Tested for the tissue distribution of Br activity at 15 min in brain following intravenous injection in rat at the dose of 0.2 mg/kg; assay type: ADME, organism-based; conditions: in vivo, 0.25 h; summary of the method: as §1
Rattus norvegicus [11] = test: Tested for the tissue distribution of Br activity at 45 min in liver following intravenous injection in rat at the dose of 0.2 mg/kg; assay type: ADME, organism-based; conditions: in vivo, 0.75 h; summary of the method: as §1
Rattus norvegicus [12] = test: Tested for the tissue distribution of Br activity at 120 min in lung following intravenous injection in rat at the dose of 0.2 mg/kg; assay type: ADME, organism-based; conditions: in vivo, 2 h; summary of the method: as §1
Rattus norvegicus [13] = test: Tested for the tissue distribution of Br activity at 60 min in blood following intravenous injection in rat at the dose of 0.2 mg/kg; assay type: ADME, organism-based; conditions: in vivo, 1 h; summary of the method: as §1
Rattus norvegicus [14] = test: Tested for the tissue distribution of Br activity at 15 min in blood following intravenous injection in rat at the dose of 0.2 mg/kg; assay type: ADME, organism-based; conditions: in vivo, 0.25 h; summary of the method: as §1
Rattus norvegicus [15] = test: Tested for the tissue distribution of Br activity at 60 min in liver following intravenous injection in rat at the dose of 0.2 mg/kg; assay type: ADME, organism-based; conditions: in vivo, 1 h; summary of the method: as §1
Rattus norvegicus [16] = test: Tested for the tissue distribution of Br activity at 15 min in liver following intravenous injection in rat at the dose of 0.2 mg/kg; assay type: ADME, organism-based; conditions: in vivo, 0.25 h; summary of the method: as §1
Rattus norvegicus [17] = test: Tested for the tissue distribution of Br activity at 30 min in lung following intravenous injection in rat at the dose of 0.2 mg/kg; assay type: ADME, organism-based; conditions: in vivo, 0.5 h; summary of the method: as §1
Rattus norvegicus [18] = test: Tested for the tissue distribution of Br activity at 45 min in kidney following intravenous injection in rat at the dose of 0.2 mg/kg; assay type: ADME, organism-based; conditions: in vivo, 0.75 h; summary of the method: as §1
Rattus norvegicus [19] = test: Tested for the tissue distribution of Br activity at 120 min in blood following intravenous injection in rat at the dose of 0.2 mg/kg; assay type: ADME, organism-based; conditions: in vivo, 2 h; summary of the method: as §1
Rattus norvegicus [20] = test: Tested for the tissue distribution of Br activity at 60 min in brain following intravenous injection in rat at the dose of 0.2 mg/kg; assay type: ADME, organism-based; conditions: in vivo, 1 h; summary of the method: as §1
Rattus norvegicus [21] = test: Tested for the tissue distribution of Br activity at 15 min in kidney following intravenous injection in rat at the dose of 0.2 mg/kg; assay type: ADME, organism-based; conditions: in vivo, 0.25 h; summary of the method: as §1
Rattus norvegicus [22] = test: Tested for the tissue distribution of Br activity at 60 min in lung following intravenous injection in rat at the dose of 0.2 mg/kg; assay type: ADME, organism-based; conditions: in vivo, 1 h; summary of the method: as §1
Rattus norvegicus [23] = test: Tested for the tissue distribution of Br activity at 15 min in lungs following intravenous injection in rat at the dose of 0.2 mg/kg; assay type: ADME, organism-based, Lung; conditions: in vivo, 0.25 h; summary of the method: as §1
Rattus norvegicus [24] = test: Tested for the tissue distribution of Br activity at 45 min in brain following intravenous injection in rat at the dose of 0.2 mg/kg; assay type: ADME, organism-based; conditions: in vivo, 0.75 h; summary of the method: as §1
Rattus norvegicus [25] = test: Tested for the tissue distribution of Br activity at 30 min in brain following intravenous injection in rat at the dose of 0.2 mg/kg; assay type: ADME, organism-based; conditions: in vivo, 0.5 h; summary of the method: as §1

For `O=C(CCCN1CCC(O)(c2ccc(Br)cc2)CC1)c1ccc(F)cc1` [BROMPERIDOL], the Dose/g (Rattus norvegicus [1]) was 0.14%, the Dose/g (Rattus norvegicus [2]) was 0.2% and the Dose/g (Rattus norvegicus [3]) was 0.93%. It also gave a Dose/g (Rattus norvegicus [4]) of 2.75%, a Dose/g (Rattus norvegicus [5]) of 0.61% and a Dose/g (Rattus norvegicus [6]) of 1.66%. The Dose/g (Rattus norvegicus [7]) was 1.44%, the Dose/g (Rattus norvegicus [8]) was 0.14% and the Dose/g (Rattus norvegicus [9]) was 1.2%. For the same molecule, the Dose/g (Rattus norvegicus [10]) was 0.58%, the Dose/g (Rattus norvegicus [11]) was 1.7% and the Dose/g (Rattus norvegicus [12]) was 1.23%. For the same molecule, the Dose/g (Rattus norvegicus [13]) was 0.14%, the Dose/g (Rattus norvegicus [14]) was 0.15% and the Dose/g (Rattus norvegicus [15]) was 1.58%. For the same molecule, the Dose/g (Rattus norvegicus [16]) was 1.53%, the Dose/g (Rattus norvegicus [17]) was 3.17% and the Dose/g (Rattus norvegicus [18]) was 1.03%. It also gave a Dose/g (Rattus norvegicus [19]) of 0.12%, a Dose/g (Rattus norvegicus [20]) of 0.32% and a Dose/g (Rattus norvegicus [21]) of 1.63%. The Dose/g (Rattus norvegicus [22]) was 2.25%, the Dose/g (Rattus norvegicus [23]) was 5.07% and the Dose/g (Rattus norvegicus [24]) was 0.41%. For the same molecule, the Dose/g (Rattus norvegicus [25]) was 0.41%.
